Data on 8 molecules can be found in ChEMBL document CHEMBL1124779, “Synthesis and antitumor activity of 1-[[(dialkylamino)alkyl]amino]-4-methyl-5H-pyrido[4,3-b]benzo[e]- and -benzo[g])indoles. A new class of antineoplastic agents” (1990).

Values after ≈ are worked out from the molar mass of the structure shown.

A short description of assay [1]: Cytotoxicity in the multiple tumor disk diffusion soft agar assay at the dose of 15 ug/disk against solid tumor C38. It counts as functional, Mus musculus. Put shortly: (§1)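 Soft agar disk diffusion: bottom layer 0.8% noble agar, top layer 0.47% noble agar, both in 1:1 CMRL-Fischer medium with 11% horse serum. Top layer seeded with 5×10^3 L1210 cells or 10^6 solid tumor cells (C38, PO3). Drug applied on a dried 6-mm filter-paper disk. Incubation 7-11 days. Inhibition zone measured by inverted microscope, in units (1 unit = 30 μm).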

The test system of assay [2] is P388. Description: In vivo T/C (survival time treated/survival time control x 100) was determined against P388 leukemia cells at 20 mg/Kg. It counts as functional, Mus musculus. Put shortly: (§2)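 B6D2 F1 mice, at least five per group, were inoculated ip on day 0 with 10^6 viable P388 cells (25 mL/kg). Compounds were dissolved in distilled water and given ip (25 mL/kg) daily on days 1–4. Mortality was checked daily, with necropsy of dead animals. T/C×100 was median survival, treated versus control. Survivors beyond 50 days counted as cured and were excluded from the median.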

Assay [3] relates to L1210. Description: Cytotoxicity in the multiple tumor disk diffusion soft agar assay at the dose of 15 ug/disk against leukemia L1210. Type of assay: functional, Mus musculus. The method in brief: as §1
(In general: In agar diffusion tests the substance spreads into inoculated agar from a disc or well.)

A short description of assay [4]: Tested for mean number of metastases in treated/control animals x 100 (% T/C) for murine solid tumor model 3LL early stage that is intramuscularly implanted by the intravenous treatment at the dose of 20 mg/kg in 1-4 schedule. The following applies: Mus musculus.
Assay [5] in a line: Tested for the change in body weight between day 1 and 7 for murine solid tumor model 3LL early stage that is subcutaneously implanted by the intravenous treatment at the dose of 20 mg/kg in 1-4 schedule. It counts as functional, Mus musculus.
Assay [6] is described as follows: Cytotoxicity in the multiple tumor disk diffusion soft agar assay at the dose of 15 ug/disk against solid tumor PO3. It counts as functional, Mus musculus. The method in brief: as §1
Assay [7] is filed under the species Mus musculus. Kind of assay: (§3) In vitro cytotoxicity was determined against P388 leukemia cells. Type of assay: functional. To be noted: read-out: ID50 (the source's name). Put shortly:
(§4)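 P388 cells in exponential growth, RPMI 1640 with 2 mM glutamine, 10 μM 2-mercaptoethanol and 10% FCS, 5% CO2, 37 °C. Cells at 10^5 cells/mL. Drugs in distilled water added on day 0. Cells counted by Coulter counter after 96 h. ID50 (μg/mL, 50% inhibition of proliferation) estimated by regression of concentration/response data.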

Assay [8] concerns Mus musculus. Kind of assay: In vivo total number of survivors was determined against L1210 Leukemia cells out of 8 mouse at 50 day. It counts as functional, Leukemia cell. The method in brief:
(§5)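 B6D2 F1 mice, at least five per group, were inoculated ip on day 0 with 10^5 viable L1210 cells (25 mL/kg). Compounds were dissolved in distilled water and given ip (25 mL/kg) on days 1–4. Deaths were checked daily, with necropsy to separate tumor from toxic death. T/C×100 was median survival of treated over controls. Mice surviving over 50 days counted as cured and were excluded from the median.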

The test system of assay [9] is Mus musculus. Description: In vivo total number of survivors was determined against P388 leukemia cells out of 5 mouse at 50 day. Type of assay: functional. The method in brief:
as §2

The test system of assay [10] is P388. Description: In vivo T/C (survival time treated/survival time control x 100) was determined against P388 leukemia cells at 10 mg/Kg. It counts as functional, Mus musculus. Put shortly: as §2
For assay [11], the system named is P388. The assay is described as §3. It counts as functional. To be noted: Mus musculus, read-out: ID50 (the source's name). Put shortly:
as §4

For assay [12], the system named is L1210. Kind of assay: Tested for cytotoxicity in the multiple tumor disk diffusion soft agar assay at the dose of 15 ug/disk against leukemia L1210; range is 420-490. It counts as functional, Mus musculus. The method in brief:
as §1

A short description of assay [13]: Tested for cytotoxicity in the multiple tumor disk diffusion soft agar assay at the dose of 15 ug/disk against solid tumor C38; range is 550-600. Type of assay: functional, Mus musculus. Put shortly: as §1
Assay [14] deals with P388. Kind of assay: In vivo T/C (survival time treated/survival time control x 100) was determined against P388 leukemia cells at 2.5 mg/Kg. Type of assay: functional, Mus musculus. The method in brief:
as §2

Assay [15] relates to P388. Description: In vivo T/C (survival time treated/survival time control x 100) was determined against P388 leukemia cells at 5.0 mg/Kg. Type of assay: functional, Mus musculus. Put shortly:
as §2

Assay [16] concerns L1210. Kind of assay: In vivo T/C (survival time treated/survival time control x 100) was determined against L1210 leukemia cells at 10 mg/Kg. It counts as functional, Mus musculus. Put shortly:
as §5

Assay [17] deals with L1210. Kind of assay: Tested for cytotoxicity in the multiple tumor disk diffusion soft agar assay at the dose of 15 ug/disk against leukemia L1210; range is 450-650. It counts as functional, Mus musculus. Put shortly:
as §1

Assay [18] in a line: Tested for cytotoxicity in the multiple tumor disk diffusion soft agar assay at the dose of 15 ug/disk against solid tumor C38. It counts as functional, Mus musculus. Put shortly:
as §1

Assay [19] has as its system L1210. Description: Tested for cytotoxicity in the multiple tumor disk diffusion soft agar assay at the dose of 15 ug/disk against leukemia L1210. Type of assay: functional, Mus musculus. Put shortly:
as §1

Assay [20] is described as follows: Tested for the change in body weight between day 1 and 7 for murine solid tumor model C26 early stage that is subcutaneously implanted by the intravenous treatment at the dose of 10 mg/kg in 1-4 schedule. Type of assay: functional, Mus musculus. Put shortly: (§6)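 sc implant of 1 mm³ tumor fragment. MA 16/C in C3H mice, B16 in C57BL/6 mice, C26 in CD2F1 mice; 10 per group. iv dosing on days 1-4 at 10 mL/kg. Mice weighed daily. Killed day 14 (C26) or day 15 (MA 16/C, B16) and tumors weighed. T/C×100 from median tumor weight, treated vs control. Body weight change taken from day 1 to 7.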

Assay [21] can be described thus: Tested for the change in body weight between day1 and 7 for murine solid tumor model MA 16/C early stage that is subcutaneously implanted by the intravenous treatment. It counts as functional, Mus musculus. The method in brief:
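Mice given sc 1 mm³ tumor fragment: C26 in CD2F1 mice, MA 16/C in C3H mice (tumors passaged in strain of origin), 10 per group. Drug given iv days 1–4 at 10 mL/kg. Animals weighed daily and watched for toxicity. Body-weight change taken from day 1 to day 7. Killed day 14 (C26) or 15 (MA 16/C).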

Assay [22] can be described thus: Tested for the change in body weight between day 1 and 14 for murine solid tumor model 3LL advanced stage that is intramuscularly implanted by the intravenous treatment at the dose of 10 mg/kg in 7-10 schedule. The following applies: Mus musculus.
A short description of assay [23]: Tested for the change in body weight between day 1 and 7 for murine solid tumor model 3LL early stage that is subcutaneously implanted by the intravenous treatment at the dose of 5 mg/kg in 1-4 schedule. It counts as functional, Mus musculus.
The nature of assay [24]: Tested for the change in body weight between day 1 and 7 for murine solid tumor model B16 early stage that is subcutaneously implanted by the intravenous treatment at the dose of 10 mg/kg in 1-4 schedule. It counts as functional. The following applies: Mus musculus, dose 5 mg/kg, in the assay text read “5 mg/kg” for “10 mg/kg”. The method in brief: as §6
Assay [25] in a line: Tested for medium tumor weight of treated /control animals x 100 (% T/C) for murine solid tumor model C26 early stage that is subcutaneously implanted by the intravenous treatment at the dose of 10 mg/kg in 1-4 schedule. It counts as functional, Mus musculus. The method in brief: as §6
A short description of assay [26]: Tested for mean number of metastases of treated /control animals x 100 (% T/C) for murine solid tumor model 3LL advanced stage that is intramuscularly implanted by the intravenous treatment at the dose of 10 mg/kg in 7-10 schedule. The following applies: Mus musculus.
Assay [27] can be described thus: Tested for medium tumor weight of treated /control animals x 100 (% T/C) for murine solid tumor model MA 16/C early stage that is subcutaneously implanted by the intravenous treatment at the dose of 10 mg/kg in 1-4 schedule. It counts as functional, Mus musculus. Put shortly: as §6
Assay [28] is described as follows: Tested for medium tumor weight of treated /control animals x 100 (% T/C) for murine solid tumor model B16 early stage that is subcutaneously implanted by the intravenous treatment at the dose of 5 mg/kg in 1-4 schedule. Type of assay: functional, Mus musculus. The method in brief:
as §6

The nature of assay [29]: Tested for medium tumor weight of treated /control animals x 100 (% T/C) for murine solid tumor model 3LL early stage that is subcutaneously implanted by the intravenous treatment at the dose of 10 mg/kg in 1-4 schedule. It counts as functional, Mus musculus.

In general, T/C refers to the ratio of treated to control. In the case of `Cc1c[nH]c(NCC(C)CN(C)C)c2c3c(ccc4cc(O)ccc43)nc1-2` (centres undefined), the Cytotoxicity in [1] came to 675 U; in the assay on L1210 [3], 300 U; in assay [6], 850 U. Moreover, the “T/C x100” value in the assay on P388 [2] was 213. Besides, the T/C in [4] came to 0%. For the same molecule, the Change in weight in assay [5] is reported as -1.7 g. Moreover, the IC50 in the assay filed under Mus musculus [7] came out at 0.1 µg/mL (≈ 0.276 µM). The Survivors in the assay on Mus musculus [8] was determined as 2; in the assay with Mus musculus [9] it was 3.

On to `Cc1c[nH]c(NCCCN(C)C)c2c3ccc4ccccc4c3nc1-2`, for which the Cytotoxicity was 500 U in the assay on L1210 [3], 310 U in [6], 420 U with L1210 [12] and 550 U in [13]. Besides, the “T/C x100” value in the assay on P388 [10] is 115. Besides, in the assay with P388 [11], the IC50 stood at 0.375 µg/mL (≈ 1.13 µM).

`Cc1c[nH]c(NCCCN(C)C)c2c3cc(O)ccc3nc1-2`: the “T/C x100” value in the assay with P388 [14] was 130.

With `COc1cccc2c1ccc1c2[nH]c2c(C)cnc(NCCCN(C)C)c21`, the “T/C x100” value in the assay on P388 [2] worked out at 121. For the same molecule, the Cytotoxicity was determined as 280 U in the assay with L1210 [3] and 225 U in [6]. Besides, the IC50 in the assay with P388 [11] was determined as 0.15 µg/mL (≈ 0.414 µM).

For the molecule `Cc1cnc(NCCCN(C)C)c2c3cc(O)ccc3n(C)c12`, the “T/C x100” value with P388 [15] is 128.

`CCN(CC)CCCNc1ncc(C)c2[nH]c3ccc4cc(O)ccc4c3c12`: the Cytotoxicity was determined as 625 U in assay [1], 475 U in the assay on L1210 [3], 900 U in [6] and 450 U with L1210 [17]. For the same molecule, the “T/C x100” value in the assay on L1210 [16] was 149; in the assay with P388 [10], 215. Besides, the IC50 with P388 [11] turned out to be 0.05 µg/mL (≈ 0.133 µM).

Consider `Cc1cnc(NCCCN(C)C)c2c1[nH]c1ccc3ccccc3c12`, for which the Cytotoxicity in assay [18] amounted to 675 U; with L1210 [19], 550 U. Moreover, the IC50 with P388 [11] stood at 0.1 µg/mL (≈ 0.301 µM).

For the molecule `Cc1cnc(NCCCN(C)C)c2c1[nH]c1ccc3cc(O)ccc3c12` [INTOPLICINE], the Change in weight in assay [20] is listed as -1.9 g; in assay [21], -1.7 g; in assay [22], -2.8 g; in [23] it was -2.1 g; in [24], -1.1 g. The “T/C x100” value is listed as 143 in the assay with L1210 [16], 270 in the assay with P388 [10] and 182 with P388 [15]. In addition, the Cytotoxicity with L1210 [3] is 375 U; in [6], 850 U; in assay [18], 700 U. In addition, the T/C stood at 0% in assay [25]; 34% in [26]; 2% in assay [27]; 28% in assay [28]; 0% in assay [29]. Also, the IC50 in the assay on P388 [11] stood at 0.025 µg/mL (≈ 0.0717 µM). This molecule gave a Survivors in the assay on Mus musculus [8] of 5.
